Many of the other results were omitted from the sample, so hits are more common in it than they were.
Fibroblast inh: antiproliferative effect on LL 47 fibroblasts – human, LL 47 cells, CellTiter-Glo luminescence, primary screen; LL 47 human lung fibroblast viability, ATP luminescence; hits give low values; viability, % at 10 µM; 85,000 tested, 1.1% active;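 active = viability at or below 50% in the single dose screen; inactive = viability above 50%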;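 also: compound exposure lasted 72 h before the ATP readout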
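Times – overnight cell rest, 72 h compound treatment at 37 °C · Test system – human lung fibroblast line LL 47, low passage · Amount – 1,150 cells in each well · Controls – cell-only wells, no compound · Doses – 0.1% DMSO in all compound wells · Measured by – CellTiter-Glo luminescence · Buffer or medium – IMEM plus 15% FBS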
H69AR inhibit: proliferation blockers of H69AR lung cancer cells, primary screen, cell-based, human, 86K library; viability, % at 10 µM; 85,000 tested, 6% active; AID 598, 2007; H69AR lung tumor viability, ATP luminescence, 72 h; hits give low values;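 active = viability at or below 40%; inactive = viability above 40%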;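 also: multidrug resistant small cell line overexpressing MRP-1 efflux transporter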
HCT116 PTEN-null: growth suppression of PTEN-null HCT116, primary screen, cell-based, CellTiter-Glo; HCT116 PTEN-null viability, 60 h; hits give low values; viability, % at 10 µM; 140,000 tested, 1.2% active; AID 827, 2007;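 active = viability at or below a set limit, 4 SD under the median of all tested compounds, cut at about 3.7% in these data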;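 also: PTEN knockout HCT116 line with beta catenin targeted HCT116 as companion control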
HUVEC prolif 384: inhibitors of HUVEC proliferation, primary screen, cell-based, 384-well; 86,000 tested, 1.1% active; viability, % at 10 µM (by protocol); CellTiter-Glo luminescence, 72 h; hits give low values; AID 648, 2007;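 active = viability at or below 30%; inactive = viability above 30%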
HCT116 bCat-KO: primary screen for growth suppressors in beta-catenin knockout HCT116 cells (colon tumor, human). AID 818, 2007. viability, % at 10 µM. HCT116 beta-catenin knockout viability, CellTiter-Glo, 60 h; hits give low values. 140,000 tested, 1.5% active;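 active = viability at or under a set limit, the compound median less 4 SD, cut at about 6% in these data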
Large screens that a line does not name were inactive.

O=C(CCN1CCOCC1)c1ccc2c(c1)OCCO2	H69AR inhibit 3.3
O=C(OCc1nnc(-c2ccccc2)o1)C1CCN(S(=O)(=O)c2cccs2)CC1	none
Cn1cnc([N+](=O)[O-])c1S(=O)(=O)c1ccc(Cl)cc1	HCT116 PTEN-null 1.7, HCT116 bCat-KO 1.6 (no result: Fibroblast inh, H69AR inhibit, HUVEC prolif 384)
CNc1ccc(Br)cc(C(=O)/C=C/c2cccc(OC)c2)c1=O	Fibroblast inh 8.8, H69AR inhibit -0.2, HUVEC prolif 384 22
CC(C)(C)c1cc(C(c2cccnc2)N2CCN(CCO)CC2)cc(C(C)(C)C)c1O (stereo not given)	Fibroblast inh 2.8, H69AR inhibit 2.2, HCT116 PTEN-null 1.7, HUVEC prolif 384 2.2, HCT116 bCat-KO 1.7
CCCCn1c(/N=C/c2c[nH]c3ccccc23)nc2ccccc21	H69AR inhibit 1.9
CCN1C(c2ccc(F)cc2)=CS/C1=C(\C#N)c1nnc2n1-c1ccccc1SC2	none
Cc1ccc(S(=O)(=O)CCSc2nc(C)cc(C(F)(F)F)c2C#N)cc1	H69AR inhibit 1.6
COc1ccc(CCn2c(N)c(C(=O)NCc3ccco3)c3nc4ccccc4nc32)cc1OC	H69AR inhibit 24
COc1cccc(CNC(=O)c2nnn(CC(=O)Nc3ccc(C)c(C)c3)c2N)c1	none
Cc1cc(S(=O)(=O)NCCc2ccccc2)c(C)s1	none (no result: Fibroblast inh, H69AR inhibit, HUVEC prolif 384)
Cc1coc2c(C)c3oc(=O)c4c(c3cc12)CCCC4	H69AR inhibit 21.3 (no result: HCT116 PTEN-null, HCT116 bCat-KO)
COc1ccc(S(=O)(=O)Nc2ccccc2C)cc1	H69AR inhibit 13
CCn1c2ccccc2c2cc(NC(=O)CSc3nnnn3-c3ccccc3)ccc21	H69AR inhibit 20
O=C(COc1ccccc1Br)NCCc1nc2ccccc2[nH]1	none (no result: Fibroblast inh, H69AR inhibit, HUVEC prolif 384)
CCCCNC(=O)C(C#N)c1nc2ccccc2nc1N1CCCC1 (stereo not given)	none
CCc1ccc(C2CC(c3cccc(Cl)c3)n3nc(N)nc3N2)cc1 (stereo not given)	H69AR inhibit 38
CCOC(=O)Cc1c(C)nc2cc(-c3ccc(C(C)(C)C)cc3)[nH]n2c1=O	H69AR inhibit 37
COc1ccc(/C=C2\SC(=N)N(c3nccs3)C2=O)cc1OC	none (no result: Fibroblast inh, H69AR inhibit, HUVEC prolif 384)
O=S(=O)(c1ccc(S(=O)(=O)N2CCN(C/C=C/c3ccccc3)CC2)cc1)N1CCCC1	H69AR inhibit 36
COC(=O)c1coc(-c2ccc(OC)cc2)c1C(=O)OC	none
Cc1ccc(Cl)cc1NC(=O)c1cnn2c1NC(c1ccco1)CC2C(F)(F)F (stereo not given)	none
CC(Sc1nc2ccccc2s1)C(=O)NC1CCCc2ccccc21 (stereo not given)	none (no result: Fibroblast inh, H69AR inhibit, HUVEC prolif 384)
Cc1cc(C(=O)N2CCN(c3cccc(Cl)c3)CC2)c(C)o1	H69AR inhibit 16
c1ccc(-n2ncc3c(NCCCN4CCOCC4)ncnc32)cc1	none
CC(C)C(=O)Nc1ccc(C(=O)NNC(=O)c2ccco2)cc1	none (no result: Fibroblast inh, H69AR inhibit, HUVEC prolif 384)
CC1(C)Cc2c(c(N3CCOCC3)nc3snc(NC(=O)c4ccccc4)c23)CO1	H69AR inhibit 36.5
O=C(NCC(c1cccnc1)N1CCOCC1)Nc1ccccc1 (stereo not given)	none
CCCCNc1ncnc2c1cnn2-c1ccc(C)cc1C	H69AR inhibit 37
COc1cccc(-n2cnc(=O)c3cccnc32)c1	none (no result: Fibroblast inh, H69AR inhibit, HUVEC prolif 384)
CC(C)=NOc1cc(NC(=O)CCl)cc([N+](=O)[O-])c1	HCT116 PTEN-null 3.0, HCT116 bCat-KO 3.3 (no result: Fibroblast inh, H69AR inhibit, HUVEC prolif 384)
Cc1c(C#N)c(N=CN(C)C)c(C(=O)c2ccccc2)n1-c1ccc(Br)cc1	H69AR inhibit 19.8
COc1ccc(CC(=O)NNC(=O)COc2ccc3ccccc3c2)cc1	none (no result: Fibroblast inh, H69AR inhibit, HUVEC prolif 384)
O=C(CSc1nnc(Cc2ccccc2)n1Cc1ccco1)NC12CC3CC(CC(C3)C1)C2	none
CCc1cc(-c2[nH]ncc2-c2ccc3c(c2)OCO3)c(O)cc1O	HUVEC prolif 384 9.7
COc1cc(CNCc2ccccn2)ccc1OCC(N)=O	none (no result: Fibroblast inh, H69AR inhibit, HUVEC prolif 384)
CCOc1ccccc1COC(=O)c1cccc(-n2cnnn2)c1	none
CN1CCN(C(=O)c2cc3nc(-c4ccccc4)cc(-c4ccccc4)n3n2)CC1	none
CCOC(=O)C1=C(C)Nc2nc3ccccc3n2C1c1ccccc1 (stereo not given)	H69AR inhibit 11
CC1(C)Cc2c(C#N)c(N3CCN(C(=O)c4ccccc4)CC3)nc(Cc3ccccc3)c2CO1	H69AR inhibit 29.4
COc1ccc(-n2nc(C(=O)Nc3nc4ccc(OC)cc4s3)c3ccccc3c2=O)cc1	none (no result: Fibroblast inh, H69AR inhibit, HUVEC prolif 384)
CC1(C)Cc2c(C#N)c(SCC(=O)c3ccccc3)nc(N3CCOCC3)c2CO1	Fibroblast inh 47.5
CCc1ccc(S(=O)(=O)/N=C2/C=C(Sc3ncn[nH]3)C(=O)c3ccccc32)cc1	HCT116 PTEN-null 3.4, HCT116 bCat-KO 2.5 (no result: Fibroblast inh, H69AR inhibit, HUVEC prolif 384)
CC1CCCCC1n1c(=S)[nH]c2ccccc2c1=O (stereo not given)	H69AR inhibit 18
Cc1ccc(S(=O)(=O)N(C)CC(O)Cn2c3ccccc3c3ccccc32)cc1 (stereo not given)	none
CCOc1c(Br)cc(CNCc2cccs2)cc1OC	none (no result: Fibroblast inh, H69AR inhibit, HUVEC prolif 384)
CCOc1ccc(CCN2C(=O)C3C4C=CC(C4)C3C2=O)cc1OCC (stereo not given)	none
Cc1ccc(OCCn2cc(/C(N)=N/O)c3ccccc32)cc1C	H69AR inhibit 35
Cc1ccc2oc(=O)c3cnn(CC(=O)N4CCN(c5ccccc5)CC4)c3c2c1	none
COc1ccc(-c2nn(-c3ccccc3)cc2/C=N/N=C(N)N)cc1OC	HCT116 PTEN-null 1.2, HCT116 bCat-KO 1.6 (no result: Fibroblast inh, H69AR inhibit, HUVEC prolif 384)
Cc1ccc(NC(=O)C(=O)c2c(-c3ccccc3)cc3ccccn23)cc1S(=O)(=O)N1CCOCC1	none
CCCS(=O)(=O)c1nnnn1-c1cccc(OC)c1	Fibroblast inh 12, H69AR inhibit 1.1, HCT116 PTEN-null 1.3, HCT116 bCat-KO 1.4
Cc1ccc2c(Cl)cc(Cl)c(OCC(=O)NCc3ccco3)c2n1	none
CC(=O)N1CCCc2cc(S(=O)(=O)N(CC(C)C)CC(C)C)ccc21	none
Cc1ccc(-c2nnc(SCC(=O)N3CCOCC3)nc2-c2ccc(C)cc2)cc1	H69AR inhibit 19
Clc1ccc(Cn2ncc3c(NCc4ccccc4)ncnc32)cc1	H69AR inhibit 22
COc1ccc(C2NC(=O)c3sc(=S)n(-c4ccccc4)c3N2)cc1 (stereo not given)	HCT116 PTEN-null 3.2
Cc1ccc(N/C=C/C(=O)c2sc(-c3ccccc3)nc2C)cc1	none (no result: Fibroblast inh, H69AR inhibit, HUVEC prolif 384)
COc1cc(/C=N\n2cnnc2)ccc1OCC(=O)Nc1ccc(C)cc1	none
N#C/C(C(N)=O)=c1/ccc2c(c1)N1C3=C(CCCC3)CC3CCCCC31N=2 (stereo not given)	H69AR inhibit 1.9
Cc1cc(C)cc(C(=O)O/N=C(\N)c2ccc(Br)cc2)c1	H69AR inhibit 34
CCCSc1nc(SCC(=O)NCc2ccccc2)c2c3c(sc2n1)COC(C)(CC)C3 (stereo not given)	H69AR inhibit 37
Cc1c(Cl)cccc1NC(=O)CSc1nnc(CCNC(=O)OC(C)(C)C)o1	none
COC(=O)CCS(=O)(=O)c1nc(-c2ccccc2)cc(C(F)(F)F)n1	Fibroblast inh 27.5, H69AR inhibit 1.4
